In ChEMBL document CHEMBL1126705, “16 beta-([18F]fluoro)estrogens: systematic investigation of a new series of fluorine-18-labeled estrogens as potential imaging agents for estrogen-receptor-positive breast tumors” (J Med Chem, 1993):

Experiments:
[1] = test system: Rattus norvegicus; assay: Tested in vivo for the biodistribution in rat uterus/blood at 1 hour after intravenous dose of 100 microCi of drug in 10%ethanol saline; format: ADME, organism-based
How it was run: (§1)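 Female Sprague-Dawley rats, 25 days old (~40–53 g), ether-anesthetized, given the 18F-labeled estrogen iv via femoral vein in 10% ethanol saline. […] Others were sacrificed by decapitation at 1 or 3 h. Blood and organs were excised, weighed and gamma counted as % injected dose/g, mean ± SD, typically n = 5 (4–6).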

[2] = test system: Rattus norvegicus; assay: Tested in vivo for the biodistribution in rat ovaries at 1 hour after intravenous dose of 100 microCi of the drug and 15 ug of estradiol; format: ADME, organism-based, Female gonad
How it was run: (§2)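 Immature (25-day-old) female Sprague-Dawley rats, ether-anesthetized, given the fluorine-18-labeled estrogen by femoral vein injection in 10% ethanol saline. […] Other groups were killed by decapitation at 1 or 3 h. Blood and organs were weighed and gamma-counted. Data are % injected dose/g, mean ± SD, typically n = 5 per group.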

[3] = test system: Rattus norvegicus; assay: Tested in vivo for the biodistribution in rat uterus/muscle at 1 hour after intravenous dose of 100 microCi of the drug and 15 ug of estradiol; format: ADME, organism-based, Muscle tissue; how it was run: as §1
[4] = target: T1, Alpha-fetoprotein (Rattus norvegicus) (UniProt P02773); assay: Relative binding affinity for Alphafetoprotein
T1 sequence (whole entry): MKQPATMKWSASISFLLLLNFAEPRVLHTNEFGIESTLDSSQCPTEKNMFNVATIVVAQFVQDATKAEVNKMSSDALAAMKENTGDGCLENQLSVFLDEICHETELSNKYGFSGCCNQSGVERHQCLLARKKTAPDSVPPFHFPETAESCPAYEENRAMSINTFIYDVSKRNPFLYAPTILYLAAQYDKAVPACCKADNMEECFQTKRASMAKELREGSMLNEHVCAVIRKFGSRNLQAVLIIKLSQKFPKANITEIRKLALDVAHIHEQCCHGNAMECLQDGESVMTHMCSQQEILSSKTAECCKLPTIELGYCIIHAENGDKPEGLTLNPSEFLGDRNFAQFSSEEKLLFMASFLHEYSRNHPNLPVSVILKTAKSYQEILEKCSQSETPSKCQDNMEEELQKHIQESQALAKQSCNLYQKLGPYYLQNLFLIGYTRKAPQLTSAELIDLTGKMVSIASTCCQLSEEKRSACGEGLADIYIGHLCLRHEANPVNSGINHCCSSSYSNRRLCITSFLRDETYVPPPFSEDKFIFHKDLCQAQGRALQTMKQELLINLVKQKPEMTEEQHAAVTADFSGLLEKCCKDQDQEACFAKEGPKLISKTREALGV

[5] = test system: Rattus norvegicus; assay: Tested in vivo for the biodistribution in rat uterus after 3 hours following an intravenous dose of 100 microCi of drug in 10%ethanol saline; format: ADME, organism-based; how it was run: as §2
[6] = test system: Rattus norvegicus; assay: Tested in vivo for the biodistribution in rat liver at 1 hour after intravenous dose of 100 microCi of drug in 10%ethanol saline; format: ADME, organism-based; how it was run: as §2
[7] = test system: Rattus norvegicus; assay: Tested in vivo for the biodistribution in rat ovaries at 1 hour after intravenous dose of 100 microCi of drug in 10%ethanol saline; format: ADME, organism-based, Female gonad; how it was run: as §2
[8] = test system: Rattus norvegicus; assay: Tested in vivo for the biodistribution in rat liver after 3 hours following an intravenous dose of 100 microCi of drug in 10%ethanol saline; format: ADME, organism-based; how it was run: as §2
[9] = test system: Rattus norvegicus; assay: Tested in vivo for the biodistribution in rat kidney at 1 hour after intravenous dose of 100 microCi of the drug and 15 u g of estradiol; format: ADME, organism-based
[10] = test system: Rattus norvegicus; assay: Tested in vivo for the biodistribution in rat uterus at 1 hour after intravenous dose of 100 microCi of the drug and 15 micro g of estradiol; format: ADME, organism-based; how it was run: as §2
[11] = test system: Rattus norvegicus; assay: Tested in vivo for the biodistribution in rat muscle at 1 hour after intravenous dose of 100 microCi of drug in 10%ethanol saline; format: ADME, organism-based, Muscle tissue; how it was run: as §2
[12] = test system: Rattus norvegicus; assay: Tested in vivo for the biodistribution in blood of female rat after 3 hours following an intravenous dose of 100 microCi of drug in 10%ethanol saline; format: ADME, organism-based
How it was run: (§3)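 Ether-anesthetized 25-day-old female Sprague-Dawley rats (~40–53 g) got the [18F] tracer in 10% ethanol saline via femoral vein. Rats were decapitated at 1 or 3 h, and blood and organs were weighed and gamma-counted. Values are % injected dose/g as mean ± SD, n = 5 per time point.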

[13] = test system: Rattus norvegicus; assay: Tested in vivo for the biodistribution in rat uterus/blood after 3 hours following an intravenous dose of 100 microCi of drug in 10%ethanol saline; format: ADME, organism-based; how it was run: as §1
[14] = test system: Rattus norvegicus; assay: Tested in vivo for the biodistribution in rat uterus/muscle after 3 hours following an intravenous dose of 100 microCi of drug in 10%ethanol saline; format: ADME, organism-based, Muscle tissue; how it was run: as §1
[15] = target: T2, Sex hormone-binding globulin (Homo sapiens) (UniProt P04278); assay: Relative binding affinity against sex steroid binding protein (SBP)
T2 sequence (whole entry): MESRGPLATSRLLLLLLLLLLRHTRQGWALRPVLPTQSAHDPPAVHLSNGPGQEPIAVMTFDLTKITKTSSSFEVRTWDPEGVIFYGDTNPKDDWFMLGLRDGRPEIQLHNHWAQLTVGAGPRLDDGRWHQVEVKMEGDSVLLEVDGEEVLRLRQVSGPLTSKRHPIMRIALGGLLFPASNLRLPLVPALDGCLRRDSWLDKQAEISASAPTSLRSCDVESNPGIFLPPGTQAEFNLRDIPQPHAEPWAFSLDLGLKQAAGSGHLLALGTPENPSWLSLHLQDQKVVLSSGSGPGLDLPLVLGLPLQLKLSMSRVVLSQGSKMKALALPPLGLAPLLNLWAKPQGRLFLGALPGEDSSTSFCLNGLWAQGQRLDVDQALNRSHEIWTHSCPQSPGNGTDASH

[16] = target: T3, Estrogen receptor (Rattus norvegicus) (UniProt P06211+Q62986)
[17] = target: T3, Estrogen receptor (Rattus norvegicus); remark: listed apart in the source
[18] = test system: Rattus norvegicus; assay: Tested in vivo for the biodistribution in rat ovaries after 3 hours following an intravenous dose of 100 microCi of drug in 10%ethanol saline; format: ADME, organism-based, Female gonad; how it was run: as §2
[19] = test system: Rattus norvegicus; assay: Tested in vivo for the biodistribution in rat bone at 1 hour after intravenous dose of 100 microCi of the drug and 15 ug of estradiol; format: ADME, organism-based, Bone element
[20] = test system: Rattus norvegicus; assay: Tested in vivo for the biodistribution in rat uterus at 1 hour after intravenous dose of 100 microCi of drug in 10%ethanol saline; format: ADME, organism-based; how it was run: as §2
[21] = test system: Rattus norvegicus; assay: Tested in vivo for the biodistribution in rat kidney at 1 hour after intravenous dose of 100 microCi of drug in 10%ethanol saline; format: ADME, organism-based; how it was run: as §3
[22] = test system: Rattus norvegicus; assay: Tested in vivo for the biodistribution in rat bone at 1 hour after intravenous dose of 100 microCi of drug in 10%ethanol saline; format: ADME, organism-based, Bone element; how it was run: as §3
[23] = test system: Rattus norvegicus; assay: Tested in vivo for the biodistribution in rat fat at 1 hour after intravenous dose of 100 microCi of drug in 10%ethanol saline; format: ADME, organism-based, Adipose tissue; how it was run: as §3
[24] = test system: Rattus norvegicus; assay: Tested in vivo for the biodistribution in rat liver at 1 hour after intravenous dose of 100 microCi of the drug and 15 u g of estradiol; format: ADME, organism-based; how it was run: as §2
[25] = test system: Rattus norvegicus; assay: Tested in vivo for the biodistribution in blood of female rat at 1 hour after intravenous dose of 100 microCi of drug in 10%ethanol saline; format: ADME, organism-based; how it was run: as §3
[26] = test system: Rattus norvegicus; assay: Tested in vivo for the biodistribution in rat uterus/blood at 1 hour after intravenous dose of 100 microCi of the drug and 15 ug of estradiol; format: ADME, organism-based; how it was run: as §1
[27] = test system: Rattus norvegicus; assay: Tested in vivo for the biodistribution in rat kidney after 3 hours following an intravenous dose of 100 microCi of drug in 10%ethanol saline; format: ADME, organism-based; how it was run: as §3
[28] = test system: Rattus norvegicus; assay: Tested in vivo for the biodistribution in rat fat at 1 hour after intravenous dose of 100 microCi of the drug and 15 ug of estradiol; format: ADME, organism-based, Adipose tissue
[29] = test system: Rattus norvegicus; assay: Tested in vivo for the biodistribution in blood of female rat at 1 hour after intravenous dose of 100 microCi of the drug and 15 u g of estradiol; format: ADME, organism-based
[30] = test system: Rattus norvegicus; assay: Tested in vivo for the biodistribution in rat muscle at 1 hour after intravenous dose of 100 microCi of the drug and 15 ug of estradiol; format: ADME, organism-based, Muscle tissue; how it was run: as §2
[31] = test system: Rattus norvegicus; assay: Tested in vivo for the biodistribution in rat fat after 3 hours following an intravenous dose of 100 microCi of drug in 10%ethanol saline; format: ADME, organism-based, Adipose tissue; how it was run: as §3
[32] = test system: Rattus norvegicus; assay: Tested in vivo for the biodistribution in rat bone after 3 hours following an intravenous dose of 100 microCi of drug in 10%ethanol saline; format: ADME, organism-based, Bone element; how it was run: as §3
[33] = test system: Rattus norvegicus; assay: Tested in vivo for the biodistribution in rat muscle after 3 hours following an intravenous dose of 100 microCi of drug in 10%ethanol saline; format: ADME, organism-based, Muscle tissue; how it was run: as §2
[34] = test system: Rattus norvegicus; assay: Tested in vivo for the biodistribution in rat uterus/muscle at 1 hour after intravenous dose of 100 microCi of drug in 10%ethanol saline; format: ADME, organism-based, Muscle tissue; how it was run: as §1
[35] = Partition coefficient (logP); format: physicochemical; settings: octanol/water
How it was run: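 Octanol/water log P estimated from log k'w measured by reversed-phase HPLC (Minick method) on a C8 silica column.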

`C#C[C@]1(O)[C@@H](F)C[C@H]2[C@@H]3CCc4cc(O)ccc4[C@H]3CC[C@@]21C` showed an Injected [1] of 16.87%, an Injected [2] of 0.863% and an Injected [3] of 2.424%. It also gave a relative binding affinity (RBA) [4] of 22, an Injected [5] of 4.31% and an Injected [6] of 2.249%. For the same compound, the Injected [7] was 2.159%, the Injected [8] was 2.204% and the Injected [9] was 0.752%. It also gave an Injected [10] of 0.533%, an Injected [11] of 0.307% and an Injected [12] of 0.358%. For the same compound, the Injected [13] was 12.21%, the Injected [14] was 32.37% and the relative binding affinity (RBA) [15] was 0.589. For the same compound, the NSB [16] was 1.04, the BSI [17] was 27 and the Injected [18] was 1.274%. It also gave an Injected [19] of 0.635%, an Injected [20] of 7.466% and an Injected [21] of 0.906%. It also gave an Injected [22] of 0.608%, an Injected [23] of 0.337% and an Injected [24] of 2.412%. The Injected [25] was 0.449%, the Injected [26] was 0.92% and the Injected [27] was 0.376%. It also gave an Injected [28] of 0.206%, an Injected [29] of 0.576% and an Injected [30] of 0.22%. It also gave an Injected [31] of 0.122%, an Injected [32] of 0.557% and an Injected [33] of 0.133%. The Injected [34] was 24.42% and the logP [35] was 3.3.
